Test results: ChEMBL document CHEMBL1124984, “Benzophenone dicarboxylic acid antagonists of leukotriene B4. 2. Structure-activity relationships of the lipophilic side chain” (J Med Chem, 1990)

Columns and labels:
[1] = biological target: T1, Leukotriene B4 receptor (Homo sapiens) (UniProt Q9NPC1+Q15722); assay: Antagonistic activity against Leukotriene B4 receptor by using [3H]- LTB4 as a radioligand at a concentration of 10e-6 M; assay type: functional
Outline: (§1)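 Neutrophil suspensions (≥90% neutrophils, ≥90% viable) at 2 × 10^7 cells/mL in Hanks' balanced salt solution with 0.1% ovalbumin. Cells were incubated 10 min at 4 °C with compound in DMSO and [3H]LTB4 added as a 2.65 nM solution. Cells were spun 2 min through dibutyl/dinonyl phthalate (7:2) and the pellet counted by scintillation. Nonspecific binding was measured with >2000-fold excess unlabeled ligand. Results are % inhibition of specific binding, mean of ≥3 replicates.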

[2] = biological target: T2, Leukotriene B4 receptor 1 (Homo sapiens, UniProt Q15722); assay: Inhibition of binding of B4 (LTB4) to its Leukotriene B4 receptor on intact human neutrophils at a concentration of 10e -7M.; outline: as §1
[3] = biological target: T2, Leukotriene B4 receptor 1; assay: Inhibition of binding of B4 (LTB4) to Leukotriene B4 receptor on intact human neutrophils at a concentration of 10e -8M.; outline: as §1
[4] = biological target: T1, Leukotriene B4 receptor (Homo sapiens); assay: Antagonistic activity against Leukotriene B4 receptor by using [3H]- LTB4 as a radioligand at a concentration of 10e-5 M; assay type: functional; outline: as §1
[5] = biological target: T1, Leukotriene B4 receptor (Homo sapiens); assay: Antagonistic activity against Leukotriene B4 receptor by using [3H]- LTB4 as a radioligand at a concentration of 10e-8 M; assay type: functional; outline: as §1
[6] = biological target: T1, Leukotriene B4 receptor (Homo sapiens); assay: Antagonistic activity against Leukotriene B4 receptor by using [3H]- LTB4 as a radioligand at a concentration of 10e-7 M; assay type: functional; outline: as §1
[7] = biological target: T2, Leukotriene B4 receptor 1; assay: Inhibition of specific binding of [3H]LTB4 to Leukotriene B4 receptor in human neutrophils

T2 sequence (Q15722 whole entry): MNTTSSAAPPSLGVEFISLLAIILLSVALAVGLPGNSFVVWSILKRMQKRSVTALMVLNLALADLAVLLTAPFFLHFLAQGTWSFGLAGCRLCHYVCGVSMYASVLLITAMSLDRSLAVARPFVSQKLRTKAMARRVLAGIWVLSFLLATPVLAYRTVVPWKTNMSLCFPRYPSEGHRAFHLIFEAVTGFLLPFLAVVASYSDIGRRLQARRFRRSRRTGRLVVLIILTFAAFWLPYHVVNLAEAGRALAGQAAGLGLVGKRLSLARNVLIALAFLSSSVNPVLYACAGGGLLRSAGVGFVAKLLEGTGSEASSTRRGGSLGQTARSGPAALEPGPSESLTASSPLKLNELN
T1 sequence (Q15722 whole entry, looked up): as the sequence (Q15722 whole entry) above
T1 sequence (Q9NPC1 whole entry, looked up): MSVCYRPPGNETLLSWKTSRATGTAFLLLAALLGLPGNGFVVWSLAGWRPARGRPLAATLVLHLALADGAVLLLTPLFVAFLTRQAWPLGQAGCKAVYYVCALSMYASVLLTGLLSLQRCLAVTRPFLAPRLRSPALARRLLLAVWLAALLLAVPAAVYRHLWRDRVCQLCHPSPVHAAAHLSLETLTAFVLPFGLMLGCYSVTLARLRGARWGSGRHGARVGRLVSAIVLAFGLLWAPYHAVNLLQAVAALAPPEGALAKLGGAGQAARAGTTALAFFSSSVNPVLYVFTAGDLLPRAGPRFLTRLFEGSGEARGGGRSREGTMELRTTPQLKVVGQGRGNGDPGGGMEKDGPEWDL

Row | inhibition [1] [%] | inhibition [2] [%] | inhibition [3] [%] | inhibition [4] [%] | inhibition [5] [%] | inhibition [6] [%] | IC50 [7] [nM] | Compound
1 | 0 | 0 | 0 | 0 |  |  |  | CCOc1ccc(C(=O)c2cccc(C(=O)O)c2)cc1CCC(=O)O
2 | 10 | 0 | 0 | 56 |  |  |  | CCCCCCOc1ccc(C(=O)c2cccc(C(=O)O)c2)cc1CCC(=O)O
3 | 4 |  |  | 18 |  |  |  | O=C(O)CCc1cc(C(=O)c2cccc(C(=O)O)c2)ccc1OCCCCS(=O)(=O)c1ccccc1
4 | 35 | 0 | 0 | 87 |  |  |  | CCCCCCCCOc1ccc(C(=O)c2cccc(C(=O)O)c2)cc1CCC(=O)O
5 |  |  |  | 72 |  |  |  | O=C(O)CCc1cc(C(=O)c2cccc(C(=O)O)c2)ccc1OCCCCc1cccs1
6 | 29 |  |  | 89 |  |  |  | O=C(O)CCc1cc(C(=O)c2cccc(C(=O)O)c2)ccc1OCCCCSc1ccccc1
7 | 92 |  |  | 100 | 3 | 34 |  | O=C(O)CCc1cc(C(=O)c2cccc(C(=O)O)c2)ccc1OCCCC/C=C/c1ccccc1
8 | 0 |  |  | 22 |  |  |  | O=C(O)CCc1cc(C(=O)c2cccc(C(=O)O)c2)ccc1OCCCC[S+]([O-])c1ccccc1 (stereo not drawn)
9 | 90 |  |  |  | 11 | 46 |  | CC(=O)c1ccc(CCCCCCOc2ccc(C(=O)c3cccc(C(=O)O)c3)cc2CCC(=O)O)cc1
10 | 19 |  |  | 60 |  |  |  | O=C(O)CCc1cc(C(=O)c2cccc(C(=O)O)c2)ccc1OCCCc1ccccc1
11 | 91 |  |  | 100 | 5 | 3 |  | COc1ccccc1CCCCCCOc1ccc(C(=O)c2cccc(C(=O)O)c2)cc1CCC(=O)O
12 | 60 | 7 |  | 95 |  |  |  | CCCCCCCCCCOc1ccc(C(=O)c2cccc(C(=O)O)c2)cc1CCC(=O)O
13 | 7 |  |  | 0 |  |  |  | COc1ccc(C(=O)c2cccc(C(=O)O)c2)cc1CCC(=O)O
14 | 96 |  |  | 100 | 18 | 68 |  | COc1ccc(CCCCCCOc2ccc(C(=O)c3cccc(C(=O)O)c3)cc2CCC(=O)O)cc1
15 | 79 |  |  | 100 |  | 18 |  | CSc1ccc(/C=C/CCCCOc2ccc(C(=O)c3cccc(C(=O)O)c3)cc2CCC(=O)O)cc1
16 | 21 |  |  | 78 |  |  |  | O=C(O)CCc1cc(C(=O)c2cccc(C(=O)O)c2)ccc1OCCCCc1ccccc1
17 | 16 |  |  | 67 |  |  |  | O=C(O)CCc1cc(C(=O)c2cccc(C(=O)O)c2)ccc1OCCCCOc1ccccc1
18 | 29 | 0 | 0 | 73 |  |  |  | CCCCCCCCCCCCCCOc1ccc(C(=O)c2cccc(C(=O)O)c2)cc1CCC(=O)O

Row | inhibition [1] [%] | inhibition [2] [%] | inhibition [3] [%] | inhibition [4] [%] | inhibition [5] [%] | inhibition [6] [%] | IC50 [7] [nM] | Compound
19 | 95 |  |  | 99 | 36 | 86 |  | C[S+]([O-])c1ccc(/C=C/CCCCOc2ccc(C(=O)c3cccc(C(=O)O)c3)cc2CCC(=O)O)cc1 (stereo not drawn)
20 | 77 |  |  | 100 | 6 | 22 |  | O=C(O)CCc1cc(C(=O)c2cccc(C(=O)O)c2)ccc1OCCCCCCc1ccc(F)cc1
21 | 89 |  |  | 98 | 31 | 60 |  | CS(=O)(=O)c1ccc(/C=C/CCCCOc2ccc(C(=O)c3cccc(C(=O)O)c3)cc2CCC(=O)O)cc1
22 | 95 |  |  | 100 | 40 | 88 | 13.2 | COc1ccc(/C=C/CCCCOc2ccc(C(=O)c3cccc(C(=O)O)c3)cc2CCC(=O)O)cc1
23 | 91 |  |  | 99 | 13 | 49 |  | COc1cccc(/C=C/CCCCOc2ccc(C(=O)c3cccc(C(=O)O)c3)cc2CCC(=O)O)c1
24 | 90 |  |  | 100 | 9 | 45 |  | COc1ccc(C#CCCCCOc2ccc(C(=O)c3cccc(C(=O)O)c3)cc2CCC(=O)O)cc1
25 | 3 |  |  | 37 |  |  |  | O=C(O)CCc1cc(C(=O)c2cccc(C(=O)O)c2)ccc1OCCc1ccccc1
26 | 96 |  |  | 100 | 20 | 66 |  | COc1ccc(/C=C/CCCCOc2ccc(C(=O)c3cccc(C(=O)O)c3)cc2CCC(=O)O)c(OC)c1
27 | 89 |  |  | 95 |  | 46 |  | COc1cccc(CCCCCCOc2ccc(C(=O)c3cccc(C(=O)O)c3)cc2CCC(=O)O)c1
28 | 93 |  |  | 100 | 15 | 42 |  | O=C(O)CCc1cc(C(=O)c2cccc(C(=O)O)c2)ccc1OCCCCCCc1ccc(Cl)cc1
29 | 76 |  |  | 90 | 0 | 31 |  | COc1ccc(/C=C\CCCCOc2ccc(C(=O)c3cccc(C(=O)O)c3)cc2CCC(=O)O)cc1
30 | 96 |  |  |  | 24 | 73 |  | Cc1ccc(/C=C/CCCCOc2ccc(C(=O)c3cccc(C(=O)O)c3)cc2CCC(=O)O)cc1
31 |  |  |  |  | 0 | 28 |  | O=C(O)CCc1cc(C(=O)c2cccc(C(=O)O)c2)ccc1OCCCCCCCCCCc1ccccc1
32 | 90 |  |  | 100 | 6 | 43 |  | O=C(O)CCc1cc(C(=O)c2cccc(C(=O)O)c2)ccc1OCCCCCCc1ccc(O)cc1
33 | 100 |  |  | 100 | 25 | 88 |  | COc1ccccc1/C=C/CCCCOc1ccc(C(=O)c2cccc(C(=O)O)c2)cc1CCC(=O)O
34 | 85 | 36 | 14 | 100 |  |  |  | O=C(O)CCc1cc(C(=O)c2cccc(C(=O)O)c2)ccc1OCCCCCCc1ccccc1
35 | 3 |  |  | 31 |  |  |  | O=C(O)CCc1cc(C(=O)c2cccc(C(=O)O)c2)ccc1OCc1ccccc1
